Measured values reported in ChEMBL document CHEMBL1123477, “Phenethyl ester derivative analogues of the C-terminal tetrapeptide of gastrin as potent gastrin antagonists” (J Med Chem, 1986).
Calls of active or inactive are those of the source. The calls are words filed in the database; no cut-off is given here. Where a SMILES comes first, the peptide text is derived from it. The star is where a group is joined. Boc = CC(C)(C)OC(=O)*

Experiments:
[1] = Compound was evaluated for the inhibition of [125 I](Nle12)HG-13 binding to isolated gastric mucosa cells.; parameters: species or system Oryctolagus cuniculus; conditions: in the assay text read “(Nle11)” for “(Nle12)”
Procedure, shortened: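 Dispersed rabbit fundic mucosal cells (collagenase/EDTA digestion, mixed population with about 45% parietal cells) were incubated in Hepes-buffered Earle's medium with 0.2% BSA, pH 7.4. Incubation was 30 min at 37 °C with 20 pM mono-iodinated (Nle11)-HG-13 (chloramine T labelling) plus varied peptide concentrations. Nonsaturable binding was defined with 1 × 10^-6 M unlabeled (Nle11)-HG-13.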

[2] = tested on: Rattus norvegicus; experiment: Compound was evaluated for the antagonist activity (ED50) against gastrin-induced acid secretion in the anesthetized rat.; format: functional
Procedure, shortened: (§1)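 Urethane-anaesthetized rats (ip) with the stomach continuously perfused at 30 °C with propionate-succinate solution. Cumulative pH was recorded over time as the index of acid secretion. Compound in alkaline aqueous solution was given as an iv bolus together with (Leu15)-human gastrin I, usually 80 pmol. H+ output, taken from the stimulated minus basal trace, was expressed as % inhibition relative to gastrin alone.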

[3] = tested on: Rattus norvegicus; experiment: Compound was evaluated for the antagonist activity (ED50) against gastrin-induced acid secretion in the anesthetized rat; Inactive; format: functional, organism-based; procedure, shortened: as §1

SMILES	IC50 [1]	ED50 [2]	ED50 [3]
CC(C)C[C@H](NC(=O)[C@@H](Cc1c[nH]c2ccccc12)NC(=O)CCNC(=O)OC(C)(C)C)C(=O)N[C@H](CC(=O)O)C(=O)OCCc1ccccc1	0.075 µM	0.04 mg/kg	
CC(C)C[C@H](NC(=O)[C@H](Cc1c[nH]c2ccccc12)NC(=O)OC(C)(C)C)C(=O)N[C@@H](CC(=O)O)C(=O)OCCc1ccccc1C(F)(F)F		1.5 mg/kg	
CC(C)C[C@H](NC(=O)[C@H](Cc1c[nH]c2ccccc12)NC(=O)OC(C)(C)C)C(=O)N[C@@H](CC(=O)O)C(=O)OCCc1ccccc1F		0.1 mg/kg	
CC(C)C[C@H](NC[C@H](Cc1c[nH]c2ccccc12)NC(=O)OC(C)(C)C)C(=O)N[C@@H](CC(=O)O)C(=O)OCCc1ccccc1		1 mg/kg	
CC(C)C[C@H](NC(=O)[C@H](Cc1c[nH]c2ccccc12)NC(=O)OC(C)(C)C)C(=O)N[C@@H](CC(=O)O)C(=O)OCCc1cccc(C(F)(F)F)c1		> 1 mg/kg	
CC(C)C[C@H](NC(=O)[C@H](Cc1c[nH]c2ccccc12)NC(=O)OC(C)(C)C)C(=O)N[C@@H](CC(=O)O)C(=O)OCCc1ccccc1	0.75 µM	0.1 mg/kg	
CC(C)C[C@H](NC(=O)[C@H](Cc1c[nH]c2ccccc12)NC(=O)OC(C)(C)C)C(=O)N[C@@H](CC(=O)O)C(=O)N[C@@H](Cc1ccccc1)C(N)=O (Boc-WLDF-NH2)	0.5 µM		
CC(C)C[C@H](NC(=O)[C@H](Cc1c[nH]c2ccccc12)NC(=O)CCNC(=O)OC(C)(C)C)C(=O)N[C@H](CC(=O)O)C(=O)OCCc1ccccc1		0.08 mg/kg	
CC(C)C[C@H](NC(=O)[C@@H](Cc1c[nH]c2ccccc12)NC(=O)OC(C)(C)C)C(=O)N[C@@H](CC(=O)O)C(=O)OCCc1ccccc1		0.8 mg/kg	
CC(C)C[C@@H](NC(=O)[C@H](Cc1c[nH]c2ccccc12)NC(=O)OC(C)(C)C)C(=O)N[C@H](CC(=O)OCCc1ccc(F)cc1)C(=O)O			inactive
CC(C)C[C@H](NC(=O)[C@H](Cc1c[nH]c2ccccc12)NC(=O)OC(C)(C)C)C(=O)N[C@@H](CC(=O)O)C(=O)OCCc1ccc(F)cc1		0.08 mg/kg	
CC(C)C[C@H](NC(=O)[C@H](Cc1c[nH]c2ccccc12)NC(=O)CCNC(=O)OC(C)(C)C)C(=O)N[C@@H](CC(=O)O)C(=O)OCCc1ccc(F)cc1		0.02 mg/kg	
CC(C)C[C@H](NC[C@H](Cc1c[nH]c2ccccc12)NC(=O)OC(C)(C)C)C(=O)N[C@@H](CC(=O)O)C(=O)OCCc1ccc(F)cc1		0.1 mg/kg	
CC(C)C[C@H](NC(=O)OC(C)(C)C)C(=O)N[C@@H](CC(=O)O)C(=O)OCCc1ccccc1			inactive
CC(C)C[C@H](NC(=O)[C@@H](Cc1c[nH]c2ccccc12)NC(=O)CCNC(=O)OC(C)(C)C)C(=O)N[C@H](CC(=O)O)C(=O)NC(Cc1ccccc1)C(N)=O (some centres not stated)	0.05 µM		
